In data set [1] the target is T1, Transient receptor potential cation channel subfamily V member 1 (Homo sapiens, UniProt Q8NER1). Briefly: Antagonist activity at TRPV1 expressed in HEK293 cells assessed as inhibition of capsaicin-induced activation by FLIPR assay. The data set is classed as functional, cell-based. In short, it runs like this: (§1)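 FLIPR calcium-flux run at 37 °C in a HEK293 line stably transfected with TRPV1. Channel activated by capsaicin or by PMA, and the IC50 is taken against each agonist. Compounds dissolved in DMSO, with DMSO alone as the vehicle control.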

For data set [2], the target named is T1, Transient receptor potential cation channel subfamily V member 1. Briefly: Antagonist activity at TRPV1 expressed in HEK293 cells assessed as inhibition of capsaicin-induced activation at 10 uM by FLIPR assay. Set-up: scale not given: the % may be the effect or the level left. The data set is classed as functional, cell-based. In short, it runs like this:
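TRPV1 FLIPR run at 37 °C in stably transfected HEK293 cells, capsaicin-activated. Percent inhibition measured with test compound at a single concentration of 10 µM, from DMSO solution, with a DMSO vehicle control.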

Data set [3] has the same target. Briefly: Antagonist activity at TRPV1 expressed in HEK293 cells assessed as inhibition of PMA-induced activation by FLIPR assay. The data set is classed as functional, cell-based. In short, it runs like this: as §1
Data set [4] is described as follows: AUC (0 to 6 hrs) in rat at 10 mg/kg, po. The data set is classed as ADME, organism-based. Also noted: time < 6 hr, dose 10 mg/kg, route oral. Particulars: plasma. In outline: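 Rat pharmacokinetics: oral dosing at 10 mpk in 20% HPBCD vehicle; AUC taken over 0–6 h.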
Data set [5] can be described thus: Aqueous solubility of the compound. The data set is classed as physicochemical. The following applies: buffer.
The nature of data set [6]: Stability in pH 7.4 buffer after 24 hrs. The data set is classed as physicochemical. The following applies: pH 7.4, 24 h. In outline: (§2)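 Compound held in pH 7.4 buffer spiked with 0.1 M NaSMe and methylamine to mimic plasma nucleophiles. Followed by LC–MS for up to 24 h, tracking loss of parent and appearance of the ring-opened amino acid.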
Data set [7] is described as follows: Stability in pH 7.4 buffer assessed as formation of 1-(tert-butoxycarbonyl)-3-(phenyl(phenylamino)methyl)azetidine-3-carboxylic acid after 2 hrs. The following applies: pH 7.4, 2 h. Type of data set: physicochemical. In outline:
as §2

The nature of data set [8]: Half life in iv dosed rat. Type of data set: ADME, organism-based. Particulars: in vivo. In outline: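 Rat dosed intravenously as an add-on to the oral PK study (10 mpk oral in 20% HPBCD); terminal half-life from the iv arm.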
The nature of data set [9]: Oral bioavailability in rat at 10 mg/kg. The data set is classed as ADME, organism-based. Particulars: in vivo.

In brackets after ≈: the same amount, converted by molar mass. Activity calls are given as the source filed them. The calls are words filed in the database; no cut-off is given here.

T1 sequence (Q8NER1 whole entry): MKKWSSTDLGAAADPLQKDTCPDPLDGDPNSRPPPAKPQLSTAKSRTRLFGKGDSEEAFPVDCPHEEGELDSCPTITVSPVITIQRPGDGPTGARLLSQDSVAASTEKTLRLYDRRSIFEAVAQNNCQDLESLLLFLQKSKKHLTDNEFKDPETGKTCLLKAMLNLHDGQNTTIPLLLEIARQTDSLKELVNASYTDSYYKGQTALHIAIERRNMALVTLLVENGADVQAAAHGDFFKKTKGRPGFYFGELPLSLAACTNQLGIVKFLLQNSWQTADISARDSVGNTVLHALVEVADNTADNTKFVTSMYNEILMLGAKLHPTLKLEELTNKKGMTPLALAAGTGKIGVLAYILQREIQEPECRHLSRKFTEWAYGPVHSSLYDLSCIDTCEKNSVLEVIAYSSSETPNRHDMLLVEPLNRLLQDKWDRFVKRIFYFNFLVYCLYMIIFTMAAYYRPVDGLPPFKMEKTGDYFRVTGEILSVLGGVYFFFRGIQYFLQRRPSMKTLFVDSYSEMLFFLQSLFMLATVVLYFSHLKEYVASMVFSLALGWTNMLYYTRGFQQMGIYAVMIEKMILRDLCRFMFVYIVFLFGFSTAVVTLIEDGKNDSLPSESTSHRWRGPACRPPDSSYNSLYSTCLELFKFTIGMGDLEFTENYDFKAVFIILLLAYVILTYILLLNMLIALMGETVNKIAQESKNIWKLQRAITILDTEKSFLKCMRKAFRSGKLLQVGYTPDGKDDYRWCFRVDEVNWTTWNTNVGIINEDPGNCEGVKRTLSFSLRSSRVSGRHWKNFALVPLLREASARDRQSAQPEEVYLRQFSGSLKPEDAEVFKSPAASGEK

With `CC(C)(c1ccccc1)c1ccc(NC(=O)N2CCC3(CC2)C(=O)N(c2ccccc2)[C@H]3c2ccccc2)cc1`, the IC50 in data set [1] was found to be 226 nM.
On to `O=C(Nc1ccc(C(F)(F)F)cc1)N1CCC2(CC1)C(=O)N(c1ccccn1)[C@@H]2c1ccccc1`, for which, in data set [2], the Activity is 83%.
With `CC(C)(C)c1ccc(NC(=O)N2CCC3(CC2)C(=O)N(c2ccccc2)[C@@H]3c2ccccc2)cc1`, the Activity in data set [2] came out at 8.5%.
As for `CC(C)(C)c1ccc(NC(=O)N2CCC3(CC2)C(=O)N(c2ccccc2)[C@H]3c2ccccc2)cc1`, the IC50 was 9.4 nM in data set [1] and 12 nM in data set [3]. In [4], this molecule showed an AUC(0-t) at 6 h of 49 ng·h/mL. In data set [5], this molecule returned a solubility of 0.094 µM (≈ 0.044 µg/mL).
In the case of `CC(C)c1ccc(NC(=O)N2CCC3(CC2)C(=O)N(c2ccccc2)[C@@H]3c2ccccc2)cc1`, the result in data set [2] was inactive.
On to `CC(C)(C)c1ccc(NC(=O)N2CCC3(CC2)CN(c2ccccc2-c2ccccc2)C3=O)cc1`, for which, in data set [2], the Activity was found to be 73%.
For `CC(C)(C)OC(=O)N1CCC2(CC1)C(=O)N(c1ccccc1)C2c1ccccc1` (centres undefined), the Stability result in data set [6] was “Stable”.
As for `CC(C)(C)OC(=O)N1CC2(C1)C(=O)N(c1ccccc1)C2c1ccccc1` (centres undefined), the Stability result in data set [7] is “Unstable”.
In the case of `CC(C)(C)c1ccc(NC(=O)N2CCC3(CC2)CN(c2ccccc2)C3=O)cc1`, the IC50 in data set [1] came to 80 nM; in data set [3] it was 59 nM.
Taken in the same sequence, the figures for `O=C(Nc1ccc(C(F)(F)F)cn1)N1CCC2(CC1)C(=O)N(c1ccccc1)C2c1ccccc1` (racemic) were 205 nM and 318 nM.
`O=C(Nc1ccc(C(F)(F)F)cc1)N1CCC2(CC1)C(=O)N(c1ccccc1)C2c1ccccc1` (racemic): the IC50 came to 85 nM in [1] and 103 nM in [3]. The AUC(0-t) at 6 h in [4] amounted to 1660 ng·h/mL.
`CC(C)(C)[C@H]1CC[C@@H](NC(=O)N2CCC3(CC2)C(=O)N(c2ccccc2)[C@H]3c2ccccc2)CC1`: the IC50 was found to be 528 nM in [1] and 232 nM in data set [3].
As to `CC(C)c1ccc(NC(=O)N2CCC3(CC2)C(=O)N(c2ccccc2)C3c2ccccc2)cc1` (centres undefined), the IC50 in data set [1] is 101 nM; in [3], 113 nM. This molecule also showed an AUC(0-t) at 6 h in [4] of 44 ng·h/mL.
`CC(C)(C)[C@H]1CC[C@H](NC(=O)N2CCC3(CC2)C(=O)N(c2ccccc2)[C@H]3c2ccccc2)CC1`: the results for the IC50 in data set [1] and in data set [3] were 49 nM and 32 nM, respectively.
`CC(C)c1ccc(NC(=O)N2CCC3(CC2)C(=O)N(c2ccccc2)[C@H]3c2ccccc2)cc1`: the values for the IC50 in data set [1] and in [3] were 81 nM and 43 nM, respectively. Also, the AUC(0-t) at 6 h in data set [4] worked out at 19 ng·h/mL.
In the case of `O=C(Nc1ccc(C(F)(F)F)cc1)N1CCC2(CC1)C(=O)N(c1ccccn1)[C@H]2c1ccccc1`, the values for the IC50 in data set [1] and in [3] were 13 nM and 8.5 nM, respectively. In data set [4], the AUC(0-t) at 6 h stood at 2500 ng·h/mL. The half-life in data set [8] was 2.5 h. In [9], this molecule displayed a bioavailability of 45%. The molecule further showed a solubility in [5] of 0.3 µM (≈ 0.144 µg/mL).

The record behind these values is ChEMBL document CHEMBL1143308, “Spiro-piperidine azetidinones as potent TRPV1 antagonists” (Bioorg Med Chem Lett, 2009).
